The source made the active and inactive calls. The rule behind the calls is not given here. Some results are limits rather than exact numbers.

The record followed here is ChEMBL document CHEMBL1152701, “Design, synthesis and biological evaluation of novel dual inhibitors of acetylcholinesterase and beta-secretase” (Bioorg Med Chem, 2009).

In test [1] the target is T1, Beta-secretase 1 (Homo sapiens, UniProt P56817). As to the kind of experiment: Inhibition of BACE1 in HEK293 cells transfected with human betaAPP695 mutant assessed as inhibition of amyloid beta (1 to 40) production after 24 hrs by ELISA. It is filed as cell-based. The procedure, abridged: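 HEK293 cells stably carrying APP695 with Swedish double mutation, grown in DMEM plus 10% heat-inactivated FBS. Compounds added at seeding at several concentrations, 24 h at 37 °C, 5% CO2. Secreted Aβ1-40 in conditioned medium quantified by colorimetric sandwich ELISA.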
T1 sequence (P56817 whole entry): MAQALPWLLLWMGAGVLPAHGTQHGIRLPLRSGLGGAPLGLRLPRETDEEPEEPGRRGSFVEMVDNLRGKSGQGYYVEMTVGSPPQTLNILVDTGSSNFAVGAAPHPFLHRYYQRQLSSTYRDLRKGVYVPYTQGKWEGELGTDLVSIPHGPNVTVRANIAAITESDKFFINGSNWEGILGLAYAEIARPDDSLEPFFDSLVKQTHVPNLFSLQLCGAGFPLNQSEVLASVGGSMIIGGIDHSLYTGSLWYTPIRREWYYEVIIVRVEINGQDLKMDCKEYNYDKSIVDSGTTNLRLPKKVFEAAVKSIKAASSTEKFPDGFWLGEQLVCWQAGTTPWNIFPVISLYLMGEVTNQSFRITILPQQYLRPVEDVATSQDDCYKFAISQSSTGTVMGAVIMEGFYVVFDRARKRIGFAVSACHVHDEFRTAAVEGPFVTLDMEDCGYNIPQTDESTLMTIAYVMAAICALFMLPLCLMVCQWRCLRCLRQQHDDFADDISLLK

For test [2], the target named is T1, Beta-secretase 1. Kind of test: Inhibition of human recombinant C-terminal histidine-tagged BACE1 expressed in baculovirus-infected insect cells by FRET assay.
Test [3] deals with Mus musculus. As to the kind of experiment: Decrease in amyloid beta (1 to 40) production in transgenic mouse transfected with human APP695 Swedish double mutant at 10 nmol, intracerebroventricularly after 4 hrs by ELISA relative to control. Also noted: scale not given: the % may be the effect or the level left. It is filed as functional. The procedure, abridged: (§1)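 The vehicle control was distilled H2O. After 4 h, hemispheres were isolated on ice and Aβ1-40 was measured by colorimetric human Aβ1-40 ELISA against vehicle-treated mice. Data are means ± SD; independent t-test.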

Another test concerns PC-12. As to the kind of experiment: Cell protective activity against H2O2-induced cell injury in rat PC12 cells assessed as cell viability at 1 to 10 uM pretreated for 2 hrs measured after 24 hrs by MTT assay. In kind it is functional, cell-based. The procedure, abridged: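 PC12 cells seeded at 1 × 10^5 cells per mL in DMEM with 10% heat-inactivated bovine calf serum, used 24 h later. Compounds dissolved in 2% DMSO then diluted in PBS; 2 h pretreatment, H2O2 for 30 min, then fresh phenol red-free DMEM. Viability by MTT reduction 24 h later, absorbance 570 and 630 nm. Means ± SD, one-way ANOVA with Duncan's test.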

The test system of test [4] is Mus musculus. As to the kind of experiment: Decrease in amyloid beta (1 to 40) production in transgenic mouse transfected with human APP695 Swedish double mutant at 8 nmol, intracerebroventricularly after 4 hrs by ELISA relative to control. On the set-up: scale not given: the % may be the effect or the level left. It is filed as functional. The procedure, abridged:
as §1

As for `C[C@@H](NC(=O)c1cccc(C(=O)N[C@@H](Cc2ccccc2)[C@H](O)CNCCC2CCN(Cc3ccccc3)CC2)c1)c1ccc(F)cc1`, on Beta-secretase 1 [1], the IC50 was less than 1000 nM. In the case of `C[C@@H](NC(=O)c1cc(C(=O)N[C@@H](Cc2ccccc2)C(O)C(=O)NC2CCN(Cc3ccccc3)CC2)cc(N(C)S(C)(=O)=O)c1)c1ccccc1` (mixture of isomers), the half-maximal inhibitory concentration (IC50) at Beta-secretase 1 [1] is less than 1000 nM.

Take `C[C@@H](NC(=O)c1cc(C(=O)N[C@@H](Cc2ccccc2)C(O)C(=O)NCCC2CCN(Cc3ccccc3)CC2)cc(N(C)S(C)(=O)=O)c1)c1ccc(F)cc1` (mixture of isomers): the 50% inhibitory concentration (IC50) at Beta-secretase 1 [1] is less than 1000 nM. With `C[C@@H](NC(=O)c1cc(C(=O)N[C@@H](Cc2ccccc2)[C@H](O)CNCC2CCN(Cc3ccccc3)CC2)cc(N(C)S(C)(=O)=O)c1)c1ccc(F)cc1`, the concentration for half-maximal inhibition (IC50) on Beta-secretase 1 [1] is less than 1000 nM; on Beta-secretase 1 [2], 3230 nM. For the compound `C[C@@H](NC(=O)c1cc(C(=O)N[C@@H](Cc2ccccc2)C(O)C(=O)NCC2CCN(Cc3ccccc3)CC2)cc(N(C)S(C)(=O)=O)c1)c1ccccc1` (mixture of isomers), the IC50 at Beta-secretase 1 [1] is less than 1000 nM. Same read-out and setting: in the case of `CCCN(CCC)C(=O)c1cc(C(=O)N[C@@H](Cc2ccccc2)C(O)C(=O)NCCC2CCN(Cc3ccccc3)CC2)cc([N+](=O)[O-])c1` (mixture of isomers) it was less than 1000 nM. In the case of `C[C@@H](NC(=O)c1cc(C(=O)N[C@@H](Cc2ccccc2)[C@H](O)CNCCC2CCN(Cc3ccccc3)CC2)cc([N+](=O)[O-])c1)c1ccc(F)cc1`, the IC50 at Beta-secretase 1 [1] was less than 1000 nM; on Beta-secretase 1 [2], 2680 nM.

Regarding `CC(C)C[C@H](NC(=O)c1cc(C(=O)N[C@H](C)c2ccc(F)cc2)cc(N(C)S(C)(=O)=O)c1)[C@@H](O)C[C@@H](C)C(=O)NC1CCN(Cc2ccccc2)CC1`, the half-maximal inhibitory concentration (IC50) at Beta-secretase 1 [1] is less than 1000 nM; on Beta-secretase 1 [2] it was 1500 nM.

On to `CC(C)C[C@H](NC(=O)c1cc(C(=O)N[C@H](C)c2ccccc2)cc(N(C)S(C)(=O)=O)c1)[C@@H](O)C[C@@H](C)C(=O)NC1CCN(Cc2ccccc2)CC1`, for which the IC50 on Beta-secretase 1 [1] is less than 1000 nM; on Beta-secretase 1 [2], 1540 nM. In the case of `C[C@@H](NC(=O)c1cc(C(=O)N[C@H](CO)Cc2ccccc2)cc(N(C)S(C)(=O)=O)c1)c1ccc(F)cc1`, the IC50 on Beta-secretase 1 [1] was less than 1000 nM; at Beta-secretase 1 [2], 462 nM. Consider `C[C@@H](NC(=O)c1cc(C(=O)N[C@@H](Cc2ccccc2)[C@H](O)CNC2CCN(Cc3ccccc3)CC2)cc(N(C)S(C)(=O)=O)c1)c1ccccc1`, for which the IC50 is 54.6 nM at Beta-secretase 1 [1] and 511 nM on Beta-secretase 1 [2]. Further, in the test on Mus musculus [3], the Activity is reported as 23%. For the same compound, the result with PC-12 was Active.

With `CCCN(CCC)C(=O)c1cc(C(=O)N[C@@H](Cc2ccccc2)[C@H](O)CNCCC2CCN(Cc3ccccc3)CC2)cc([N+](=O)[O-])c1`, the IC50 at Beta-secretase 1 [1] was less than 1000 nM.

As for `CCCN(CCC)C(=O)c1cc(C(=O)N[C@@H](Cc2ccccc2)[C@H](O)CNCCC2CCN(Cc3ccccc3)CC2)cc(N(C)S(C)(=O)=O)c1`, the half-inhibitory concentration (IC50) on Beta-secretase 1 [1] is less than 1000 nM; at Beta-secretase 1 [2] it was 2390 nM. On to `CCCN(CCC)C(=O)c1cc(C(=O)N[C@@H](Cc2ccccc2)C(O)C(=O)NCC2CCN(Cc3ccccc3)CC2)cc([N+](=O)[O-])c1` (mixture of isomers), for which, at Beta-secretase 1 [1], the IC50 is less than 1000 nM. Same read-out and setting: the figure for `C[C@@H](NC(=O)c1cc(C(=O)N[C@@H](Cc2ccccc2)C(O)C(=O)NCC2CCN(Cc3ccccc3)CC2)cc(N(C)S(C)(=O)=O)c1)c1ccc(F)cc1` (mixture of isomers) is less than 1000 nM. On to `C[C@@H](NC(=O)c1cc(C(=O)N[C@@H](Cc2ccccc2)[C@H](O)CNCCC2CCN(Cc3ccccc3)CC2)cc(N(C)S(C)(=O)=O)c1)c1ccccc1`, for which the IC50 at Beta-secretase 1 [1] was determined as 98.7 nM; on Beta-secretase 1 [2], 567 nM. For the same compound, the outcome in the test on PC-12 was Active. Moreover, the Activity in the test with Mus musculus [4] is given as 29%. Take `CCCN(CCC)C(=O)c1cc(C(=O)N[C@@H](Cc2ccccc2)C(O)C(=O)NC2CCN(Cc3ccccc3)CC2)cc([N+](=O)[O-])c1` (mixture of isomers): the IC50 on Beta-secretase 1 [1] is less than 1000 nM.

`C[C@@H](NC(=O)c1cccc(C(=O)N[C@@H](Cc2ccccc2)[C@H](O)CNCCC2CCN(Cc3ccccc3)CC2)c1)c1ccccc1`: on Beta-secretase 1 [1], the IC50 was less than 1000 nM. Still for that read-out and setting: the figure for `CCCN(CCC)C(=O)c1cccc(C(=O)N[C@@H](Cc2ccccc2)[C@H](O)CNCCC2CCN(Cc3ccccc3)CC2)c1` is less than 1000 nM; for `C[C@@H](NC(=O)c1cc(C(=O)N[C@@H](Cc2ccccc2)C(O)C(=O)NC2CCN(Cc3ccccc3)CC2)cc(N(C)S(C)(=O)=O)c1)c1ccc(F)cc1` (mixture of isomers) it is less than 1000 nM. Turning to `CC(C)C[C@H](NC(=O)c1cc(C(=O)N[C@H](C)c2ccc(F)cc2)cc(N(C)S(C)(=O)=O)c1)[C@@H](O)C[C@@H](C)C(=O)NCCC1CCN(Cc2ccccc2)CC1`, the IC50 on Beta-secretase 1 [1] is less than 1000 nM; on Beta-secretase 1 [2], 1340 nM. For `CC(C)C[C@H](NC(=O)c1cc(C(=O)N[C@H](C)c2ccccc2)cc(N(C)S(C)(=O)=O)c1)[C@@H](O)C[C@@H](C)C(=O)NN1CCN(Cc2ccccc2)CC1`, the half-maximal inhibitory concentration (IC50) on Beta-secretase 1 [1] was less than 1000 nM. For `C[C@@H](NC(=O)c1cc(C(=O)N[C@@H](Cc2ccccc2)[C@H](O)CNCCC2CCN(Cc3ccccc3)CC2)cc(N(C)S(C)(=O)=O)c1)c1ccc(F)cc1`, the IC50 was less than 1000 nM on Beta-secretase 1 [1] and 222 nM on Beta-secretase 1 [2]. The corresponding values for `CC(C)C[C@H](NC(=O)c1cc(C(=O)N[C@H](C)c2ccc(F)cc2)cc(N(C)S(C)(=O)=O)c1)[C@@H](O)C[C@@H](C)C(=O)NCC1CCN(Cc2ccccc2)CC1` are less than 1000 nM and 616 nM. On to `CC(C)C[C@H](NC(=O)c1cc(C(=O)N[C@H](C)c2ccc(F)cc2)cc(N(C)S(C)(=O)=O)c1)[C@@H](O)C[C@@H](C)C(=O)NN1CCN(Cc2ccccc2)CC1`, for which the IC50 on Beta-secretase 1 [1] was less than 1000 nM. On the same count and under the same terms, the figure for `C[C@@H](NC(=O)c1cc(C(=O)N[C@@H](Cc2ccccc2)C(O)C(=O)NCCC2CCN(Cc3ccccc3)CC2)cc(N(C)S(C)(=O)=O)c1)c1ccccc1` (mixture of isomers) is less than 1000 nM. As for `C[C@@H](NC(=O)c1cc(C(=O)N[C@@H](Cc2ccccc2)[C@H](O)CNC2CCN(Cc3ccccc3)CC2)cc(N(C)S(C)(=O)=O)c1)c1ccc(F)cc1`, the concentration for half-maximal inhibition (IC50) on Beta-secretase 1 [1] was less than 1000 nM; at Beta-secretase 1 [2], 771 nM. The matching figures for `C[C@@H](NC(=O)c1cc(C(=O)N[C@@H](Cc2ccccc2)[C@H](O)CNCC2CCN(Cc3ccccc3)CC2)cc(N(C)S(C)(=O)=O)c1)c1ccccc1`: less than 1000 nM and 4000 nM. On to `C[C@@H](NC(=O)c1cc(C(=O)N[C@@H](Cc2ccccc2)[C@H](O)CNCCC2CCN(Cc3ccccc3)CC2)cc([N+](=O)[O-])c1)c1ccccc1`, for which the values for the IC50 on Beta-secretase 1 [1] and on Beta-secretase 1 [2] were less than 1000 nM and 7020 nM, respectively.
